Data set [1] is described as follows: Toxicity in BALB/c nu/nu mouse xenografted with human A2780 cells assessed as mouse death at 50 mg/kg, iv administered 3 times a week for 2 weeks starting from 5 to 6 days post tumor inoculation. In kind it is organism-based. The settings on record: in vivo. Summed up:
(§1)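 Human A2780 ovarian adenocarcinoma cells were cultured and implanted into BALB/c-nu/nude mice, n = 6 per group. Tumor size and volume were measured 5 or 6 days later. Compounds were suspended in 1% carboxymethyl cellulose and given intravenously. Deaths and body weight were monitored. Tumor growth inhibition = [1 − (mean treated tumor volume)/(mean control tumor volume)] × 100%.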
(In general: A xenograft is tissue or cells of one species grown in another, often human tumour cells in immunodeficient mice.)

The subject of data set [2] is A2780. The data set is described as follows: Cytotoxicity against human A2780 cells assessed as cell growth inhibition. Format: functional, cell-based.
Data set [3] in a line: Toxicity in BALB/c athymic nu/nu mouse xenografted with human NCI-H1975 cells assessed as mouse death at 200 mg/kg, iv administered once a week for 3 weeks. Format: organism-based. The settings on record: in vivo, 504 h. The method, boiled down: (§2)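 Athymic BALB/c-nu/nude mice bearing NCI-H1975 human lung carcinoma xenografts, n = 6 per group. Compounds were given i.v. at 200 mg/kg once weekly for three weeks. Deaths and body weight loss were recorded. Tumor growth inhibition was calculated from mean treated versus mean control tumor volumes.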

Data set [4] relates to HCT-116. The data set is described as follows: Cytotoxicity against human HCT116 cells assessed as cell growth inhibition. In kind it is functional, cell-based.
Data set [5] can be described thus: Toxicity in BALB/c athymic nu/nu mouse xenografted with human NCI-H1975 cells assessed as effect on body weight at 200 mg/kg, iv administered once a week for 3 weeks. In kind it is organism-based. The settings on record: in vivo, 504 h. The method, boiled down:
as §2

The nature of data set [6]: Toxicity in BALB/c nu/nu mouse xenografted with human A2780 cells assessed as effect on body weight at 50 mg/kg, iv administered 3 times a week for 2 weeks starting from 5 to 6 days post tumor inoculation. Format: organism-based. Conditions: in vivo. Summed up: as §1
Data set [7] deals with A2780. The data set is described as follows: Antitumor activity against human A2780 cells xenografted in BALB/c nu/nu mouse assessed as tumor growth inhibition at 50 mg/kg, iv administered 3 times a week for 2 weeks starting from 5 to 6 days post tumor inoculation relative to control. Format: functional. Conditions: read-out: TGI. The method, boiled down: as §1
Data set [8] has as its system NCI-H1975. The data set is described as follows: Antitumor activity against human NCI-H1975 cells xenografted in BALB/c athymic nu/nu mouse assessed as tumor growth inhibition at 200 mg/kg, iv administered once a week for 3 weeks relative to control. Conditions: 504 h, read-out: TGI. In kind it is functional. The method, boiled down:
as §2

The target in data set [9] is T1, Heat shock protein HSP90 (Homo sapiens, UniProt P07900+P08238). The data set is described as follows: Inhibition of HSP90 ATPase activity (unknown origin). Format: protein assay.
Data set [10] has as its target T1, Heat shock protein HSP90. The data set is described as follows: Inhibition of HSP90 (unknown origin) assessed as HER2 degradation by cell-based assay.
Data set [11] can be described thus: Toxicity in BALB/c nu/nu mouse xenografted with human A2780 cells assessed as mouse death at 50 mg/kg, iv administered 3 times a week for 3 weeks starting from 5 to 6 days post tumor inoculation. In kind it is organism-based. Conditions: in vivo. Summed up: as §1
Data set [12] concerns A2780. The data set is described as follows: Antitumor activity against human A2780 cells xenografted in BALB/c nu/nu mouse assessed as tumor growth inhibition at 50 mg/kg, iv administered 3 times a week for 3 weeks starting from 5 to 6 days post tumor inoculation relative to control. In kind it is functional. The settings on record: read-out: TGI. The method, boiled down:
as §1

Data set [13] in a line: Toxicity in BALB/c nu/nu mouse xenografted with human A2780 cells assessed as effect on body weight at 50 mg/kg, iv administered 3 times a week for 3 weeks starting from 5 to 6 days post tumor inoculation. Format: organism-based. Conditions: in vivo. The method, boiled down:
as §1

Data set [14] can be described thus: Toxicity in BALB/c athymic nu/nu mouse xenografted with human NCI-H1975 cells assessed as mouse death at 150 mg/kg, iv administered once a week for 3 weeks. Format: organism-based. Conditions: in vivo, 504 h.
Data set [15] is described as follows: Toxicity in BALB/c athymic nu/nu mouse xenografted with human NCI-H1975 cells assessed as effect on body weight at 150 mg/kg, iv administered once a week for 3 weeks. In kind it is organism-based. The settings on record: in vivo, 504 h.
In data set [16] the test system is NCI-H1975. The data set is described as follows: Antitumor activity against human NCI-H1975 cells xenografted in BALB/c athymic nu/nu mouse assessed as tumor growth inhibition at 150 mg/kg, iv administered once a week for 3 weeks relative to control. Conditions: 504 h, read-out: TGI.

On to `CCNC(=O)c1noc(-c2cc(C(C)C)c(O)cc2O)c1-c1cn[nH]c1`, for which the Activity result in [1], in data set [3], in data set [5] and in [6] was “Non-Toxic” throughout. For the same molecule, the IC50 in [2] came to 38 nM; in data set [4], 43 nM; in data set [9], 469 nM; in data set [10], 13 nM. Moreover, the inhibition in vivo at 50 mg/kg in data set [7] was determined as 47.6%. Also, the inhibition in vivo at 200 mg/kg in [8] worked out at 55.4%.

Turning to `CCNC(=O)c1noc(-c2cc(C(C)C)c(O)cc2O)c1-c1cc(CO)no1`, the Activity result in data set [11], in data set [3], in data set [5] and in [13] was “Non-Toxic” each time. Moreover, the inhibition in vivo at 50 mg/kg in [12] was 47%. Also, the IC50 was found to be 5 nM in data set [2], 13 nM in data set [4], 279 nM in data set [9] and 42 nM in data set [10]. In data set [8], the inhibition in vivo at 200 mg/kg amounted to 50.9%.

As for `CCNC(=O)c1cc(-c2c(C(=O)NCC)noc2-c2cc(C(C)C)c(O)cc2O)on1`, the Activity result in data set [11], in data set [3], in data set [5] and in data set [13] was “Non-Toxic” in each case. In [12], the inhibition in vivo at 50 mg/kg came to 52%. Also, the IC50 in data set [2] is 43 nM; in [4], 14 nM; in data set [9] it was 284 nM; in data set [10], 28 nM. The inhibition in vivo at 200 mg/kg in data set [8] was 44%.

In the case of `CCNC(=O)c1noc(-c2cc(C(C)C)c(O)cc2O)c1-c1ccc(CN2CCOCC2)cc1` [LUMINESPIB], the Activity entry in data set [11], in data set [14], in [13] and in data set [15] was “Non-Toxic” each time. Further, the inhibition in vivo at 50 mg/kg in [12] turned out to be 48%. Moreover, the IC50 in [2] was 6 nM; in [4] it was 20 nM. For the same molecule, the inhibition in vivo at 150 mg/kg in [16] came out at 43.5%.

A word on the IC50: it is the concentration that gives 50% inhibition.

(Values after ChEMBL document CHEMBL4627371, “Discovery of novel heat shock protein (Hsp90) inhibitors based on luminespib with potent antitumor activity” (Bioorg Med Chem Lett, 2020).)
